Test results taken from PubChem BioAssay AID623895 (Broad Institute, 2012).
The source made the active and inactive calls.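 Rule for the calls: active = compounds with an ATP-loss curve whose half-maximal dose stays within twice the top dose, in every run; inconclusive = mixed run calls, weak flat effects or poor fits; inactive = the rest, including opposite-direction effects.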

How the values were obtained:
[1] = test system: ldlA[mSR-BI] CHO cells viability, ATP luminescence, 24 h; assay: viability loss of SR-BI expressing CHO cells – cell-based, 24 h, ATP luminescence, dry powder, set 6, cytotoxicity control for SR-BI HDL uptake inhibitor project, dose response (AID 623895)
Outline: (§1)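 material = ldlA[mSR-BI] cells | dosing = Eight-point compound dose series | incubation = 24 h at 37 °C, read after 10 min | signal = ATP luminescence (Cell Titer Glo) | read-out basis = viability IC50 from dose-response fit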

[2] = as above; conditions: ldlA[mSR-BI] CHO cells viability, ATP luminescence, 24 h; at 35 µM (top of the series)
Outline: as §1

| Compound | AC50 [1] [µM] | activity change, negative = cytotoxicity [2] |
| --- | --- | --- |
| C[C@@H]1CN([C@H](C)CN(C)C)C(=O)c2cc(NC(=O)Cc3cn(C)c4ccccc34)ccc2O[C@H]1CN(C)S(=O)(=O)c1ccc(Cl)cc1 | 15.3 |  |
| CCCCCCC1CCC/C1=N\NC(N)=S (centres undefined) | 3.81 |  |
| COc1ccc(S(=O)(=O)Nc2ccc3c(c2)C(=O)N([C@H](C)CO)C[C@@H](C)[C@H](CN(C)S(=O)(=O)c2ccc(Cl)cc2)O3)cc1 |  | -22.9% (inactive) |
| C[C@@H]1CN([C@H](C)CO)C(=O)c2cc(NC(=O)C3CCOCC3)ccc2O[C@H]1CN(C)S(=O)(=O)c1ccc(Cl)cc1 |  | -5.21% (inactive) |
| C[C@@H]1CN([C@H](C)CO)C(=O)c2cc(NC(=O)Cc3cn(C)c4ccccc34)ccc2O[C@@H]1CN(C)S(=O)(=O)c1ccc(Cl)cc1 |  | -21.3% (inactive) |
| C[C@@H]1CN([C@@H](C)CO)C(=O)Cc2cc(N(C)C)ccc2O[C@@H]1CN(C)Cc1ccc(C(=O)O)cc1 |  | 4.97% (inactive) |
| C[C@H](C(=O)NC1CCCC1)N(C(=O)Cn1nnc(-c2ccc3c(c2)OCO3)n1)C1CCCCC1 |  | -16.5% (inactive) |
| C[C@@H]1CN([C@H](C)CO)C(=O)c2cc(NC(=O)CCN3CCOCC3)ccc2O[C@H]1CN(C)S(=O)(=O)c1ccc(Cl)cc1 |  | 19.5% (inactive) |
| Cc1noc(C)c1NC(=O)N(C)C[C@@H]1Oc2ccc(NC(=O)Cc3cn(C)c4ccccc34)cc2C(=O)N([C@H](C)CO)C[C@H]1C |  | 10.5% (inactive) |
| CC(C)CN(C(=O)COC(=O)C12CC3CC(CC(O)(C3)C1)C2)C1CCS(=O)(=O)C1 (centres undefined) |  | -14.1% (inactive) |
| O=C(C[C@@H]1CC[C@@H](NC(=O)CC2CC2)[C@H](CO)O1)NCc1ccc(Cl)cc1 |  | -2.93% (inactive) |
| O=C(C[C@H]1CC[C@H](NC(=O)CC2CC2)[C@@H](CO)O1)NCc1ccc(Cl)cc1 |  | -5.27% (inactive) |
| C[C@H](CO)N1C[C@H](C)[C@H](CN(C)CC2CCCCC2)Oc2c(NS(=O)(=O)c3cn(C)cn3)cccc2C1=O |  | 5.52% (inactive) |
| COCC(=O)N1CCc2cc(-c3csc(NC(=O)c4cc(OC)cc(OC)c4)n3)ccc21 |  | 3.3% (inactive) |
| C[C@@H]1CN([C@@H](C)CO)C(=O)c2cc(NC(=O)NC3CCCCC3)ccc2O[C@H]1CN(C)Cc1ccncc1 |  | 5.45% (inactive) |
| COc1ccc(CN(C)C[C@@H]2Oc3ccc(NC(=O)Cc4cn(C)c5ccccc45)cc3C(=O)N([C@H](C)CO)C[C@H]2C)cc1 |  | -17.6% (inactive) |
| C[C@H](CO)N1C[C@H](C)[C@H](CN(C)C)Oc2c(NS(C)(=O)=O)cccc2C1=O |  | 4.96% (inactive) |
| C[C@@H]1CN([C@H](C)CO)C(=O)c2cc(NS(=O)(=O)c3ccc(F)cc3)ccc2O[C@H]1CN(C)S(=O)(=O)c1ccc(Cl)cc1 |  | -2.92% (inactive) |
| C[C@@H]1CN([C@H](C)CO)C(=O)c2cc(NC(=O)Nc3cccc4ccccc34)ccc2O[C@H]1CN(C)S(=O)(=O)c1ccc(Cl)cc1 |  | -10.4% (inactive) |
| CC(=O)Nc1ccc(Cl)c(C(=O)Nc2ccc(N3CCN(C(=O)OC(C)(C)C)CC3)cc2)c1 |  | -29.2% (inactive) |

| Compound | AC50 [1] [µM] | activity change, negative = cytotoxicity [2] |
| --- | --- | --- |
| CNC[C@@H]1OCCCC[C@@H](C)Oc2ccc(NS(=O)(=O)c3ccc(Cl)cc3)cc2C(=O)N([C@H](C)CO)C[C@H]1C |  | -5.46% (inactive) |
| COc1c(NC(=O)C(=O)c2ccc(OCCN3CCOCC3)c3ccccc23)cc(C(C)(C)C)cc1NS(C)(=O)=O | 34.3 |  |
| C[C@@H]1CN([C@H](C)CO)C(=O)c2cc(NC(=O)Cc3cn(C)c4ccccc34)ccc2O[C@H]1CN(C)CC1CCCCC1 |  | -22.1% (inactive) |
| O=C(O)CC(C(=O)Nc1cccc(C(F)(F)F)c1)C1CCCO1 (centres undefined) |  | -9.62% (inactive) |
| C[C@@H]1CN([C@@H](C)CO)C(=O)Cc2cc(NC(=O)CCCN(C)C)ccc2O[C@H]1CN(C)Cc1ccncc1 |  | 0.314% (inactive) |
| C[C@@H]1CN([C@H](C)CO)C(=O)c2cc(NC(=O)Cc3cn(C)c4ccccc34)ccc2O[C@H]1CN(C)S(=O)(=O)c1ccccc1 |  | -5.11% (inactive) |
| C[C@@H]1CN([C@H](C)CO)C(=O)c2cc(NC(=O)Cc3cn(C)c4ccccc34)ccc2O[C@H]1CN(C)C(=O)NC1CCCCC1 |  | 5.85% (inactive) |
| C[C@@H]1CN([C@H](C)CO)C(=O)c2cc(NC(=O)Cc3cn(C)c4ccccc34)ccc2O[C@H]1CN(C)C(=O)Nc1ccc(C(F)(F)F)cc1 |  | -31.9% (inactive) |
| Cc1ccc(S(=O)(=O)N(C)C[C@@H]2Oc3ccc(NC(=O)Cc4cn(C)c5ccccc45)cc3C(=O)N([C@H](C)CO)C[C@H]2C)cc1 |  | -12.8% (inactive) |
| C[C@@H]1CN([C@H](C)CO)C(=O)c2cc(NC(=O)Cc3cn(C)c4ccccc34)ccc2O[C@H]1CN(C)C |  | 6.87% (inactive) |
| C[C@@H]1CN([C@H](C)CO)C(=O)c2cc(NC(=O)Cc3cn(C)c4ccccc34)ccc2O[C@H]1CN(C)Cc1ccccc1 |  | -31.2% (inactive) |
| C[C@@H]1CN([C@H](C)CO)C(=O)c2cc(NC(=O)Cn3cnnn3)ccc2O[C@H]1CN(C)S(=O)(=O)c1ccc(Cl)cc1 |  | 10.5% (inactive) |
| C[C@@H]1CN([C@@H](C)CO)C(=O)Cc2cc(NS(=O)(=O)c3cn(C)cn3)ccc2O[C@H]1CN(C)Cc1ccc(Cl)c(Cl)c1 |  | 3.09% (inactive) |
| C[C@@H]1CN([C@H](C)CO)C(=O)c2cc(NC(=O)Cc3cn(C)c4ccccc34)ccc2O[C@H]1CN(C)S(=O)(=O)c1ccc(F)cc1 |  | -29.1% (inactive) |
| CCCNC(=O)N(C)C[C@@H]1Oc2cc(-c3cncnc3)ccc2S(=O)(=O)N([C@@H](C)CO)C[C@@H]1C |  | -5.43% (inactive) |
| C[C@@H]1CN([C@H](C)CO)C(=O)c2cc(NC(=O)C3CCCCC3)ccc2O[C@H]1CN(C)S(=O)(=O)c1ccc(Cl)cc1 |  | -30.6% (inactive) |
| CO[C@H]1CN(C)C(=O)c2cc(NC(=O)c3ccccc3F)ccc2OC[C@@H](C)N(C(C)=O)C[C@@H]1C |  | 1.07% (inactive) |
| C[C@@H]1CN([C@@H](C)CO)C(=O)Cc2cc(NS(C)(=O)=O)ccc2O[C@@H]1CN(C)Cc1ccc(C(F)(F)F)cc1 |  | -12.8% (inactive) |
| C[C@@H]1CN([C@H](C)CO)C(=O)c2cc(NC(=O)Nc3ccc(F)cc3)ccc2O[C@H]1CN(C)S(=O)(=O)c1ccc(Cl)cc1 |  | -20.6% (inactive) |
